Experimental data published in ChEMBL document CHEMBL1140914, “Synthesis and in vitro and in vivo evaluation of 18F-labeled positron emission tomography (PET) ligands for imaging the vesicular acetylcholine transporter” (J Med Chem, 2009).
Values belong to the compound of their own block, whether it stands above or below them.

Assays:
[1] = Displacement of [3H]DTG from sigma2 receptor in rat liver membrane; format: cell membranes
Summary of the method: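 Rat liver membrane homogenate (~300 μg protein) incubated 2 h at room temperature with ~5 nM [3H]DTG plus 1 μM (+)-pentazocine to mask σ1 sites. Haloperidol 10 μM defines nonspecific binding. Filtered and counted.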

[2] = biological target: T1, Vesicular acetylcholine transporter (Homo sapiens, UniProt Q16572); assay: Displacement of [3H]vesamicol from human vesicular acetylcholine transporter expressed in rat PC12 cells by liquid scintillation spectrometry; format: cell-based, PC-12
T1 sequence (Q16572 whole entry): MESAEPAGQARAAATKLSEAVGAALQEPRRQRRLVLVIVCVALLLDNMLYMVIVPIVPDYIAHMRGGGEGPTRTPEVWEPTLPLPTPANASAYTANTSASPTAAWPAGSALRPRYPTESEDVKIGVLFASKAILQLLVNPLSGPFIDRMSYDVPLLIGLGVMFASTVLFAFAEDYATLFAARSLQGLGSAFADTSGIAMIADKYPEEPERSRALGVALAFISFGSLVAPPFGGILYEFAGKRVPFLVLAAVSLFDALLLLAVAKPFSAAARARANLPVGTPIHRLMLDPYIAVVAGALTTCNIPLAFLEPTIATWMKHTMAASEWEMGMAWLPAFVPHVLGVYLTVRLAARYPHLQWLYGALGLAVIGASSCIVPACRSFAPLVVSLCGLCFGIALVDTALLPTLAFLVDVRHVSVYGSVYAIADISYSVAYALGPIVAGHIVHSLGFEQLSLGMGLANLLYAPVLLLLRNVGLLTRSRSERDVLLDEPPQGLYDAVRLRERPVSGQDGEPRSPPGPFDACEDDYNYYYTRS

[3] = biological target: Sigma non-opioid intracellular receptor 1 (Cavia porcellus, UniProt Q60492); assay: Displacement of [3H](+)-pentazocine from sigma1 receptor in guinea pig brain membrane by liquid scintillation counting; format: cell membranes
Chain of Sigma non-opioid intracellular receptor 1 (Q60492 whole entry): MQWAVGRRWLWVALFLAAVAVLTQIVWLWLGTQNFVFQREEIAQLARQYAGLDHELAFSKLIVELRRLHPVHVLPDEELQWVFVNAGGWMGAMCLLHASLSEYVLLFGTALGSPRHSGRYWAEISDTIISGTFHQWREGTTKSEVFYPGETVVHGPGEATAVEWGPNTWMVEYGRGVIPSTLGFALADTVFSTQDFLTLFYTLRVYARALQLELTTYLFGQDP

Blood [4] = assay: Drug uptake in Sprague-Dawley rat blood at 25 to 35 uCi, iv after 2 hrs postinjection by […]; format: ADME, organism-based; conditions: in vivo
Summary of the method: (§1)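 Mature male Sprague-Dawley rats (250–400 g) under 2–3% isoflurane got 25–35 μCi tracer in 100–150 μL saline via tail vein. Groups of at least 4 were euthanized at 5 min, 30 min, 1 h or 2 h. Brain was dissected into regions, and tissues were weighed and gamma counted against an injectate standard. Values are %ID/g, mean ± SD.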

Lung [5] = assay: Drug uptake in Sprague-Dawley rat lung at 25 to 35 uCi, iv after 5 mins postinjection by […]; format: ADME, organism-based; conditions: in vivo; summary of the method: as §1
Lung [6] = assay: Drug uptake in Sprague-Dawley rat lung at 25 to 35 uCi, iv after 30 mins postinjection by […]; format: ADME, organism-based; conditions: in vivo, 0.5 h; summary of the method: as §1
Lung [7] = assay: Drug uptake in Sprague-Dawley rat lung at 25 to 35 uCi, iv after 1 hr postinjection by […]; format: ADME, organism-based; conditions: in vivo; summary of the method: as §1
Lung [8] = assay: Drug uptake in Sprague-Dawley rat lung at 25 to 35 uCi, iv after 2 hrs postinjection by […]; format: ADME, organism-based; conditions: in vivo; summary of the method: as §1
Heart [9] = assay: Drug uptake in Sprague-Dawley rat heart at 25 to 35 uCi, iv after 5 mins postinjection by […]; format: ADME, organism-based; conditions: in vivo; summary of the method: as §1
Heart [10] = assay: Drug uptake in Sprague-Dawley rat heart at 25 to 35 uCi, iv after 30 mins postinjection by […]; format: ADME, organism-based; conditions: in vivo, 0.5 h; summary of the method: as §1
Heart [11] = assay: Drug uptake in Sprague-Dawley rat heart at 25 to 35 uCi, iv after 1 hr postinjection by […]; format: ADME, organism-based; conditions: in vivo; summary of the method: as §1
Heart [12] = assay: Drug uptake in Sprague-Dawley rat heart at 25 to 35 uCi, iv after 2 hrs postinjection by […]; format: ADME, organism-based; conditions: in vivo; summary of the method: as §1
Muscle tissue [13] = assay: Drug uptake in Sprague-Dawley rat muscle at 25 to 35 uCi, iv after 5 mins postinjection by […]; format: ADME, organism-based; conditions: in vivo; summary of the method: as §1
Muscle tissue [14] = assay: Drug uptake in Sprague-Dawley rat muscle at 25 to 35 uCi, iv after 30 mins postinjection by […]; format: ADME, organism-based; conditions: in vivo, 0.5 h; summary of the method: as §1
Muscle tissue [15] = assay: Drug uptake in Sprague-Dawley rat muscle at 25 to 35 uCi, iv after 1 hr postinjection by […]; format: ADME, organism-based; conditions: in vivo; summary of the method: as §1
Muscle tissue [16] = assay: Drug uptake in Sprague-Dawley rat muscle at 25 to 35 uCi, iv after 2 hrs postinjection by […]; format: ADME, organism-based; conditions: in vivo; summary of the method: as §1
[17] = Drug uptake in Sprague-Dawley rat fat at 25 to 35 uCi, iv after 5 mins postinjection by […]; format: ADME, organism-based, Adipose tissue; conditions: in vivo; summary of the method: as §1
[18] = Drug uptake in Sprague-Dawley rat fat at 25 to 35 uCi, iv after 30 mins postinjection by […]; format: ADME, organism-based, Adipose tissue; conditions: in vivo, 0.5 h; summary of the method: as §1
[19] = Drug uptake in Sprague-Dawley rat fat at 25 to 35 uCi, iv after 1 hr postinjection by […]; format: ADME, organism-based, Adipose tissue; conditions: in vivo; summary of the method: as §1
[20] = Drug uptake in Sprague-Dawley rat fat at 25 to 35 uCi, iv after 2 hrs postinjection by […]; format: ADME, organism-based, Adipose tissue; conditions: in vivo; summary of the method: as §1
Liver [21] = assay: Drug uptake in Sprague-Dawley rat liver at 25 to 35 uCi, iv after 5 mins postinjection by […]; format: ADME, organism-based; conditions: in vivo; summary of the method: as §1
Liver [22] = assay: Drug uptake in Sprague-Dawley rat liver at 25 to 35 uCi, iv after 30 mins postinjection by […]; format: ADME, organism-based; conditions: in vivo, 0.5 h; summary of the method: as §1
Liver [23] = assay: Drug uptake in Sprague-Dawley rat liver at 25 to 35 uCi, iv after 1 hr postinjection by […]; format: ADME, organism-based; conditions: in vivo; summary of the method: as §1
Liver [24] = assay: Drug uptake in Sprague-Dawley rat liver at 25 to 35 uCi, iv after 2 hrs postinjection by […]; format: ADME, organism-based; conditions: in vivo; summary of the method: as §1
Kidney [25] = assay: Drug uptake in Sprague-Dawley rat kidney at 25 to 35 uCi, iv after 5 mins postinjection by […]; format: ADME, organism-based; conditions: in vivo; summary of the method: as §1
Kidney [26] = assay: Drug uptake in Sprague-Dawley rat kidney at 25 to 35 uCi, iv after 30 mins postinjection by […]; format: ADME, organism-based; conditions: in vivo, 0.5 h; summary of the method: as §1
Kidney [27] = assay: Drug uptake in Sprague-Dawley rat kidney at 25 to 35 uCi, iv after 1 hr postinjection by […]; format: ADME, organism-based; conditions: in vivo; summary of the method: as §1
Kidney [28] = assay: Drug uptake in Sprague-Dawley rat kidney at 25 to 35 uCi, iv after 2 hrs postinjection by […]; format: ADME, organism-based; conditions: in vivo; summary of the method: as §1
Bone [29] = assay: Drug uptake in Sprague-Dawley rat bone at 25 to 35 uCi, iv after 5 mins postinjection by […]; format: ADME, organism-based, Bone element; conditions: in vivo; summary of the method: as §1
Bone [30] = assay: Drug uptake in Sprague-Dawley rat bone at 25 to 35 uCi, iv after 30 mins postinjection by […]; format: ADME, organism-based, Bone element; conditions: in vivo, 0.5 h; summary of the method: as §1
Bone [31] = assay: Drug uptake in Sprague-Dawley rat bone at 25 to 35 uCi, iv after 1 hr postinjection by […]; format: ADME, organism-based, Bone element; conditions: in vivo; summary of the method: as §1
Bone [32] = assay: Drug uptake in Sprague-Dawley rat bone at 25 to 35 uCi, iv after 2 hrs postinjection by […]; format: ADME, organism-based, Bone element; conditions: in vivo; summary of the method: as §1
Brain [33] = assay: Drug uptake in Sprague-Dawley rat brain at 25 to 35 uCi, iv after 5 mins postinjection by […]; format: ADME, organism-based; conditions: in vivo; summary of the method: as §1
Brain [34] = assay: Drug uptake in Sprague-Dawley rat brain at 25 to 35 uCi, iv after 30 mins postinjection by […]; format: ADME, organism-based; conditions: in vivo, 0.5 h; summary of the method: as §1
Brain [35] = assay: Drug uptake in Sprague-Dawley rat brain at 25 to 35 uCi, iv after 1 hr postinjection by […]; format: ADME, organism-based; conditions: in vivo; summary of the method: as §1
Brain [36] = assay: Drug uptake in Sprague-Dawley rat brain at 25 to 35 uCi, iv after 2 hrs postinjection by […]; format: ADME, organism-based; conditions: in vivo; summary of the method: as §1
Blood [37] = assay: Drug uptake in Sprague-Dawley rat blood at 25 to 35 uCi, iv after 5 mins postinjection by […]; format: ADME, organism-based; conditions: in vivo; summary of the method: as §1
Blood [38] = assay: Drug uptake in Sprague-Dawley rat blood at 25 to 35 uCi, iv after 30 mins postinjection by […]; format: ADME, organism-based; conditions: in vivo, 0.5 h; summary of the method: as §1
Blood [39] = assay: Drug uptake in Sprague-Dawley rat blood at 25 to 35 uCi, iv after 1 hr postinjection by […]; format: ADME, organism-based; conditions: in vivo; summary of the method: as §1
[40] = Selectivity ratio of Ki for human vesicular acetylcholine transporter to Ki for sigma1 receptor in guinea pig brain membrane; format: cell membranes

SMILES: O=C(c1ccc(F)cc1)C1CCN([C@@H]2Cc3ccccc3C[C@H]2O)CC1 (racemic)
- Ki [1]: 251 nM

SMILES: O[C@@H]1Cc2cccc(OC/C=C/I)c2C[C@H]1N1CCC(c2ccccc2)CC1
- Ki [2]: 0.45 nM

SMILES: O[C@@H]1C[C@H](OCc2ccc(F)cc2)CC[C@H]1N1CCC(c2ccccc2)CC1
- Ki [2]: 330 nM
- Ki [3]: 21.3 nM
- Ki [1]: 15.8 nM

SMILES: O[C@@H]1CCN(Cc2ccc(F)cc2)C[C@H]1N1CCC(c2ccccc2)CC1
- Ki [2]: 0.22 nM
- Ki [3]: 21.6 nM
- Ki [1]: 35.9 nM
- Ratio Ki [40]: 98

SMILES: O[C@@H]1Cc2cccc(OCCCF)c2C[C@H]1N1CCC(c2ccccc2)CC1
- Ki [2]: 0.77 nM

Further lines, results first:

- Ki [1]: 319 nM
SMILES: O=C(c1ccc(F)cc1)C1CCN([C@@H]2Cc3ccccc3C[C@H]2O)CC1 (stereo in doubt; (-)-9e)

- Drug uptake (Blood [4]): 0.027 % ID/g
- Drug uptake (Lung [5]): 0.904 % ID/g
- Drug uptake (Lung [6]): 0.332 % ID/g
- Drug uptake (Lung [7]): 0.188 % ID/g
- Drug uptake (Lung [8]): 0.112 % ID/g
- Drug uptake (Heart [9]): 0.194 % ID/g
- Drug uptake (Heart [10]): 0.094 % ID/g
- Drug uptake (Heart [11]): 0.051 % ID/g
- Drug uptake (Heart [12]): 0.031 % ID/g
- Drug uptake (Muscle tissue [13]): 0.047 % ID/g
- Drug uptake (Muscle tissue [14]): 0.051 % ID/g
- Drug uptake (Muscle tissue [15]): 0.034 % ID/g
- Drug uptake (Muscle tissue [16]): 0.022 % ID/g
- Drug uptake [17]: 0.052 % ID/g
- Drug uptake [18]: 0.108 % ID/g
- Drug uptake [19]: 0.154 % ID/g
- Drug uptake [20]: 0.15 % ID/g
- Drug uptake (Liver [21]): 1.849 % ID/g
- Drug uptake (Liver [22]): 1.239 % ID/g
- Drug uptake (Liver [23]): 0.814 % ID/g
- Drug uptake (Liver [24]): 0.692 % ID/g
- Drug uptake (Kidney [25]): 0.791 % ID/g
- Drug uptake (Kidney [26]): 0.416 % ID/g
- Drug uptake (Kidney [27]): 0.291 % ID/g
- Drug uptake (Kidney [28]): 0.194 % ID/g
- Drug uptake (Bone [29]): 0.187 % ID/g
- Drug uptake (Bone [30]): 0.277 % ID/g
- Drug uptake (Bone [31]): 0.399 % ID/g
- Drug uptake (Bone [32]): 0.532 % ID/g
- Drug uptake (Brain [33]): 0.35 % ID/g
- Drug uptake (Brain [34]): 0.071 % ID/g
- Drug uptake (Brain [35]): 0.041 % ID/g
- Drug uptake (Brain [36]): 0.022 % ID/g
- Drug uptake (Blood [37]): 0.136 % ID/g
- Drug uptake (Blood [38]): 0.087 % ID/g
- Drug uptake (Blood [39]): 0.048 % ID/g
SMILES: O=C(c1ccc([18F])cc1)C1CCN([C@@H]2Cc3ccccc3C[C@H]2O)CC1 (stereo in doubt; (+))

- Ki [1]: 278 nM
SMILES: O=C(c1ccc(F)cc1)C1CCN([C@@H]2Cc3ccccc3C[C@H]2O)CC1 (stereo in doubt; (+)-9e)
